Screens from PubChem BioAssay.
Only some compounds are listed: those with a hit (about 3.1% of all), similar ones and a draw of the others.
KCNK3 inh: human KCNK3 channel inhibition, primary screen; CHO-KCNK3 thallium flux, FluxOR fluorescence; stronger effect = lower value; B-score at 10 µM; actives 0.84% (n = 340,000); AID 602410;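 active = B-score under library mean minus 4 SD, starting fluorescence ratio at most library mean plus 5 SD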;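 note: more negative B-score means stronger inhibition of thallium flux through KCNK3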
hERG protect: compounds protecting human hERG from proarrhythmic drug block; CHO-hERG, FluxOR thallium flux, dofetilide IC70 present; actives 0.51% (n = 310,000); activation (rescue from dofetilide block), less the hit threshold, % at 10 µM; Q12809;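 active = activation above the mean of controls blocked by dofetilide plus 5 SD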;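 note: thallium influx through hERG after potassium depolarization seen as dye fluorescence rise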
Target sequence (Q12809 whole entry, looked up): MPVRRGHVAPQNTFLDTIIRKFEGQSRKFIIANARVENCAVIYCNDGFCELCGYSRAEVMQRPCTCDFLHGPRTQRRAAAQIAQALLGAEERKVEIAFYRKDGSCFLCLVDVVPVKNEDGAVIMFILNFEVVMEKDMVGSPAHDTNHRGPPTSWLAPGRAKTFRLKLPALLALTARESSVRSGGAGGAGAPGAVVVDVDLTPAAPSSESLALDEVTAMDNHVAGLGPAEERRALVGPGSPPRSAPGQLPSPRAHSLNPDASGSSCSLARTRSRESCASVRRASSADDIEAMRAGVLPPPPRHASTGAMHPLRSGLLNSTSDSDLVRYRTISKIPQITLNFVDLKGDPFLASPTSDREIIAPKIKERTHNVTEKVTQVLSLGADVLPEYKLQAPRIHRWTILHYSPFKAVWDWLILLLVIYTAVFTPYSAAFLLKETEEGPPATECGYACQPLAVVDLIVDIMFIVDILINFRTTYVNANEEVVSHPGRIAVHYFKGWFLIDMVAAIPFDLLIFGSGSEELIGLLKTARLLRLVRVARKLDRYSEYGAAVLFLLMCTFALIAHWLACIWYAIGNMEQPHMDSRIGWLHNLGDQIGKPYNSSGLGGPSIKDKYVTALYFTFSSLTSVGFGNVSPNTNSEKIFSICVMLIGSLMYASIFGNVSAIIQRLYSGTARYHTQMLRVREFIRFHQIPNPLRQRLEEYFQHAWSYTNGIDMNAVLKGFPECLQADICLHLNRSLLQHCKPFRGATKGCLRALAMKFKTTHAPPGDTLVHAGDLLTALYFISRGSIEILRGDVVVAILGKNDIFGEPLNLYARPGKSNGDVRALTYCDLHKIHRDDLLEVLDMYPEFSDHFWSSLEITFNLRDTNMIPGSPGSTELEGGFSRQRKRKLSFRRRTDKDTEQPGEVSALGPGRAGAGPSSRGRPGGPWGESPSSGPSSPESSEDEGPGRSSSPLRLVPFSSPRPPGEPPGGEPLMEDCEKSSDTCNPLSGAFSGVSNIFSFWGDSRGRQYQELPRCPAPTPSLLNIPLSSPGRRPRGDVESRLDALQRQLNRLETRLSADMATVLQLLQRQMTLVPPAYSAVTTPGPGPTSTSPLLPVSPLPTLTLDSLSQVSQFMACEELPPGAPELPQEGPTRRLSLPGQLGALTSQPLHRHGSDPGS
KCNQ1 act: potentiators or activators of human KCNQ1 potassium channel | P51787 | CHO-K1 KCNQ1, thallium flux FluxOR fluorescence; stronger effect = higher value | B-score at 10 µM | actives 0.35% (n = 310,000);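 active = fluorescence ratio B-score, a plate-corrected score, at least three library SD, with initial intensity B-score within 5 SD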
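Assay system: CHO-K1 cells stably expressing KCNQ1. Medium: assay buffer for compound exposure, DMSO matched across wells. Timing: 37 °C overnight plating, 90-min dark dye load, 20-min compound pretreatment. Signal: kinetic FluxOR fluorescence, 10 s baseline plus 110 s post-stimulus.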
KCNK9 inh: blocks the human KCNK9 two-pore domain potassium channel. Q9NPC2. HEK293 KCNK9, FluxOR thallium flux fluorescence; stronger effect = lower value. B-score at 10 µM. actives 1.2% (n = 310,000). AID 488922;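 active = ratio B-score over 3 SD below the library mean, with starting fluorescence within 5 SD of its mean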;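 note: negative B-score means less thallium flux so channel inhibition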
KCNQ1 inh: human KCNQ1 channel inhibition; B-score at 10 µM; P51787; actives 1.3% (n = 310,000); AID 2642; CHO-K1 KCNQ1, FluxOR thallium flux fluorescence; stronger effect = higher value;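 active = compounds whose thallium flux B-score, printed positive for inhibition, exceeds three library SD while starting fluorescence stays within three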;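 note: channel opened by potassium depolarization with thallium stimulus after 20 min compound exposure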
KCNK3 confirm: confirmation of human KCNK3 two-pore domain potassium channel inhibitors | shares compounds with KCNK3 inh | CHO-KCNK3 thallium flux, FluxOR fluorescence; 0% buffer, 100% carvedilol maximal block | ratio percent of control, % at 10 µM | actives 99% (n = 2,400) | AID 651638;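 active = ratio percent of control, averaged over triplicates, above buffer control mean plus 5 SD, cut at about 64% in these data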;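 note: ratio is the fluorescence rise from min to max over baseline after thallium stimulus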
KCNK3 noninduced: KCNK3 inhibitor counter-screen hit in non-induced cells; shares compounds with KCNK3 inh; non-induced KCNK3 parental cells, FluxOR thallium flux; stronger effect = lower value; thallium flux ratio (lower = more inhibition) at 10 µM; actives 40% (n = 2,400);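 active = thallium flux ratio, averaged over three wells, more than 5 SD below the buffer control mean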;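 note: host cells are CHO cells without KCNK3 induction; ratio is peak minus trough fluorescence over baseline then normalized to buffer controls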
An asterisk follows results filed as active; i = inactive; x = no result shown.

SMILES | KCNK3 inh | hERG protect | KCNQ1 act | KCNK9 inh | KCNQ1 inh | KCNK3 confirm | KCNK3 noninduced
COc1ccc(CCNC(=O)CN(C)S(=O)(=O)c2ccc(OC)cc2)cc1 | i | -5.8 | i | i | i | x | x
Cc1ccc(C)c(OCCNc2ncccc2[N+](=O)[O-])c1 | -11.8* | -1.8 | i | i | i | 102.0* | i
CCOc1ccc(/C=C/C(O)=C2/C(=O)N(C)C3(C)CC2c2ccccc2O3)cc1OC (stereo unspecified) | -9.88* | -11.1 | i | i | i | 88.3* | i
Cc1ccc(CNC(=O)c2cc(Cl)cc(Cl)c2)n1C | i | -11.4 | i | i | i | x | x
CCOC(=O)c1ccccc1NC(=O)C(C)Oc1ccccc1 (stereo unspecified) | -9.97* | -9.4 | i | i | i | 78.0* | i
COc1ccc(Cl)cc1NC(=S)Nc1cccc(C)c1 | -9.38* | -5.2 | i | i | i | 105.0* | i
OC1CCN(c2c3c(nc4cc(-c5cccc(F)c5)nn24)CCCC3)CC1 | -8.88* | -4.0 | i | i | i | 121.7* | i
CCc1ccc(N2CC(C(=O)N/N=C/c3cc([N+](=O)[O-])ccc3O)CC2=O)cc1 (stereo unspecified) | -9.1* | -10.8 | i | i | i | 90.7* | i
Cc1[nH]c2ccc(F)cc2c1CCN(Cc1ccco1)C(=S)NC(C)(C)C | -10.5* | 1.0 | i | i | 7* | 119.7* | 0.159*
CCCn1c(C2CCCN2c2nc(-c3cccc(Br)c3)cs2)nc2cc(Cl)c(Cl)cc21 (stereo unspecified) | i | -8.0 | i | i | i | x | x
O=C1NC(=O)C(=Cc2ccccc2[N+](=O)[O-])S1 | i | x | x | x | x | x | x
COc1ccc(S(=O)(=O)Oc2ccc3cccc(N)c3c2)cc1 | -9.07* | -9.2 | i | i | i | 101.3* | i
CCOC(=O)N1CC(C)N(C(=S)Nc2ccccc2)CC1C (stereo unspecified) | i | x | x | x | x | x | x
Cc1sc2nc(SCc3nnc(-c4cccs4)o3)n(C3CCCC3)c(=O)c2c1C | -11.7* | -9.5 | i | i | 8* | 79.3* | i
CCN1C(=O)c2ccc(C(=O)Nc3c(C)cc(C)cc3C)cc2C1=O | i | 2.2 | i | i | i | x | x
CCN(CC(=O)Nc1cc(Cl)ccc1C)C(=O)c1nc2nc(C)cc(C)n2n1 | i | x | x | x | x | x | x
O=C(c1ccc2ccccc2c1)N1CCN(S(=O)(=O)/C=C/c2ccccc2)CC1 | -9.11* | -10.3 | i | i | i | 95.7* | i
COc1ccc(CNCC(O)(c2ccc(Cl)cc2)c2ccc(Cl)cc2)cc1 | -9.26* | -37.8 | i | i | i | 131.3* | i
Cc1cc(NC(=O)c2cc(C(C)C)on2)nn1Cc1ccc(Cl)cc1 | -9.51* | -11.0 | i | i | i | 104.7* | i
CC(OC(=O)C1CCC1)C(=O)Nc1cc(Cl)cc(Cl)c1 (stereo unspecified) | -9.01* | -11.5 | i | i | i | 96.0* | i
Cc1noc(C)c1NC(=O)Nc1ccc2c(c1)C(=O)N([C@H](C)CO)C[C@H](C)[C@@H](CN(C)S(=O)(=O)c1c(C)noc1C)O2 | i | x | x | x | x | x | x
COc1ccsc1C(=O)Nc1ccc(F)cc1F | i | -5.8 | i | i | i | x | x
N#Cc1cccc(C(c2nnnn2C2CCCC2)N2CCCCCC2)c1 (stereo unspecified) | -14.9* | -5.6 | i | -7.17* | i | 93.3* | i
CCOC(=O)c1sc(NC(=O)c2ccccc2)cc1C | i | -9.3 | i | i | i | x | x
COc1ccc(C2CC(c3ccc(Cl)cc3)Nc3nc(NC(=O)c4ccco4)nn32)cc1 (stereo unspecified) | i | -7.9 | i | i | i | x | x
SMILES | KCNK3 inh | hERG protect | KCNQ1 act | KCNK9 inh | KCNQ1 inh | KCNK3 confirm | KCNK3 noninduced
COc1ccc(Br)cc1CN(C)CC(=O)NCCc1ccccc1 | -10.2* | -10.7 | i | i | i | 101.7* | i
Cc1cccc(C(=O)NN/C=C/C(=O)c2ccccc2)c1 | -9.05* | -6.1 | i | i | i | 100.0* | i
O=C(Nc1ccc2nc(-c3ccco3)[nH]c2c1)c1ccco1 | -8.94* | -15.1 | i | i | i | 139.7* | i
COc1ccc(C(=O)Nc2ccccc2N2CCCC2)cc1S(=O)(=O)N1CCOCC1 | i | -8.4 | i | i | i | x | x
Cc1cc(C(=O)COC(=O)COc2ccccc2C#N)c(C)n1CC1CCCO1 (stereo unspecified) | i | x | x | x | x | x | x
CC(=O)NC12CC3CC(C1)CC(C(=O)Nc1ccc(C)c(S(=O)(=O)N4CCCCCC4)c1)(C3)C2 | i | x | x | x | x | x | x
CCCCCCSc1ccc([C@H]2N[C@@](Cc3ccccc3)(C(=O)OC)[C@H]3C(=O)N(C)C(=O)[C@@H]23)cc1OC | i | -3.3 | i | i | i | x | x
Cc1ccc(C(=O)C(C)OC(=O)Cn2c(C)csc2=O)cc1 (stereo unspecified) | i | -15.3 | i | i | i | x | x
CC(C)(C)OC(=O)n1cc(/C=N/NC(=O)c2ccco2)c2ccccc21 | -9.18* | -8.7 | i | i | i | 108.3* | i
CC1=CC(C#N)(C#N)C(C#N)(C#N)C(c2ccccc2)N1 (stereo unspecified) | x | -9.9 | i | i | i | x | x
Cc1c(CCOC(=O)C23CC4(C)CC(C)(CC(C)(C4)C2)C3)sc[n+]1CC(=O)c1ccccc1 | i | -7.2 | i | i | i | x | x
CN(C)CCN=Cc1c(O)n(Cc2ccccc2)c(=O)c2ccccc12 | i | -9.0 | i | i | i | x | x
O=C1C=C(c2cccc3c2sc2ccccc23)C[C@@H](c2ccc(Cl)cc2)C1 | i | x | x | x | x | x | x
COC(=O)C1CCN(c2nc3ccccc3nc2C(C#N)C(=O)OCC(C)C)CC1 (stereo unspecified) | i | -7.4 | i | -6.84* | i | 117.3* | 0.154*
OCC1(Cc2ccccc2)CCCN(Cc2c[nH]c3ccccc23)C1 (stereo unspecified) | i | -1.2 | i | i | i | x | x
CC(C)N(C(=S)NC1CC2CCC1C2)c1ccccc1 (stereo unspecified) | -9.76* | -16.6 | i | i | i | 118.0* | 0.16*
O=[N+]([O-])c1cccc(-c2nnc(-c3ccccc3F)o2)c1 | i | -6.3 | i | i | i | x | x
CN(Cc1ccccc1)C(=O)c1ccc(NC(=O)Cc2cccc(NC(=O)C3CCN(C(=O)C4CCCC4)CC3)c2)cc1 | i | x | x | x | x | x | x
CCC(=O)Nc1cccc(C(=O)N(Cc2ccccc2)Cc2ccccc2)c1 | i | -17.3 | i | i | i | x | x
CCOC(=O)c1c(NC(=O)COC(=O)c2ccccc2NC)sc(C(=O)N(C)C)c1C | i | -11.0 | i | i | i | x | x
